In data set [1] the target is T1, Cannabinoid receptor 2 (Homo sapiens, UniProt P34972). Put plainly: Displacement of [3H]CP55,940 from N-terminal HA-tagged human CB2 receptor expressed in HEK293 cell membranes at 10 uM after 1 hr by microbeta scintillation counting method relative to control. In a few lines:
(§1)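 Single-point competition screen against [3H]CP55,940 in HEK293 cells over-expressing 3HA-tagged hCB2 or hCB1. Compounds giving more than 50% displacement went on to full concentration-response curves.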
Background: In a radioligand displacement assay an active substance lowers the binding of a labelled ligand.

In data set [2] the target is T1, Cannabinoid receptor 2. In words: Displacement of [3H]CP55,940 from N-terminal HA-tagged human CB2 receptor expressed in HEK293 cell membranes after 1 hr by microbeta scintillation counting method.
The target in data set [3] is T2, Cannabinoid receptor 1 (Homo sapiens, UniProt P21554). Put plainly: Displacement of [3H]CP55,940 from N-terminal HA-tagged human CB1 receptor expressed in HEK293 cell membranes after 1 hr by microbeta scintillation counting method.
T2 sequence (P21554 whole entry): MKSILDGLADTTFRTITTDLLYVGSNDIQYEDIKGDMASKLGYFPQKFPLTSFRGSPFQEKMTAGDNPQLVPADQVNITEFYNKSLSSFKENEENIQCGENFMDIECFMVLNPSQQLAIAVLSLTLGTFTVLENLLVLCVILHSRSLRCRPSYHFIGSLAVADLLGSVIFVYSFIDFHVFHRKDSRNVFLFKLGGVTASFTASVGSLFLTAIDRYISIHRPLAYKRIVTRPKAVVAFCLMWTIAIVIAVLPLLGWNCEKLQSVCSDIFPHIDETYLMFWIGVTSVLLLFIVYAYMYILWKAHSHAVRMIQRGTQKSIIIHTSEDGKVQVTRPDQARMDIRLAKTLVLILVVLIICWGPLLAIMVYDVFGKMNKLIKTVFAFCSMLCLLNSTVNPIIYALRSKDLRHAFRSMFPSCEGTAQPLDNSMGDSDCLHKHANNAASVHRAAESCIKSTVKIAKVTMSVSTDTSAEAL
Data set [4] concerns the target T2, Cannabinoid receptor 1. In words: Displacement of [3H]CP55,940 from N-terminal HA-tagged human CB1 receptor expressed in HEK293 cell membranes at 10 uM after 1 hr by microbeta scintillation counting method relative to control. The gist of the method: as §1
Data set [5] has as its target T1, Cannabinoid receptor 2. In words: Agonist activity at N-terminal HA-tagged human CB2 receptor expressed in HEK293 cells transfected with YFP-Epac-RLuc assessed as decrease in forskolin-stimulated cAMP level by BRET assay relative to control. The data set is classed as functional, cell-based. The gist of the method:
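BRET cAMP biosensor read-out in HEK293 cells expressing HA-tagged human CB1 or CB2, with forskolin stimulation (5 µM). Concentration-response curves; area-under-curve values normalised to forskolin alone = 100% and basal = 0%. EC50 taken for agonists and IC50 for inverse agonists. Mean of at least three independent experiments, each point in duplicate.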
A general note: Changes in cAMP serve as a functional read-out for many G protein-coupled receptors.

The target in data set [6] is T1, Cannabinoid receptor 2. In words: Agonist activity at N-terminal HA-tagged human CB2 receptor expressed in HEK293 cells transfected with YFP-Epac-RLuc assessed as decrease in forskolin-stimulated cAMP level at 10 uM by BRET assay. The data set is classed as functional, cell-based. The gist of the method:
(§2)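 Single-concentration screen at 10 µM in CB receptor-expressing HEK293 cells, run with and without CP55,940 as reference agonist. Forskolin-stimulated cAMP read by BRET biosensor. A fall in cAMP is scored as agonism and a rise as inverse agonism.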

In data set [7] the test system is HEK293. In words: Effect on forskolin-stimulated cAMP level in HEK293 cells at 1 uM by BRET assay relative to control. The data set is classed as ADME, cell-based. Conditions: human, hek293, 1 µM. In a few lines:
(§3)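 Wild-type HEK293 cells lacking transfected receptor, tested at 10 µM and 1 µM. Forskolin-stimulated cAMP measured by BRET as a check that responses are receptor-mediated.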

Data set [8] addresses T2, Cannabinoid receptor 1. Put plainly: Agonist activity at N-terminal HA-tagged human CB1 receptor expressed in HEK293 cells transfected with YFP-Epac-RLuc assessed as decrease in forskolin-stimulated cAMP level at 10 uM by BRET assay. In kind it is functional, cell-based. In a few lines:
as §2

Data set [9] relates to HEK293. In words: Effect on forskolin-stimulated cAMP level in HEK293 cells at 10 uM by BRET assay relative to control. The settings on record: human, hek293, 10 µM. The data set is classed as ADME, cell-based. In a few lines:
as §3

Calls of active or inactive are those of the source. No cut-off for these calls is given here.

T1 sequence (P34972 whole entry): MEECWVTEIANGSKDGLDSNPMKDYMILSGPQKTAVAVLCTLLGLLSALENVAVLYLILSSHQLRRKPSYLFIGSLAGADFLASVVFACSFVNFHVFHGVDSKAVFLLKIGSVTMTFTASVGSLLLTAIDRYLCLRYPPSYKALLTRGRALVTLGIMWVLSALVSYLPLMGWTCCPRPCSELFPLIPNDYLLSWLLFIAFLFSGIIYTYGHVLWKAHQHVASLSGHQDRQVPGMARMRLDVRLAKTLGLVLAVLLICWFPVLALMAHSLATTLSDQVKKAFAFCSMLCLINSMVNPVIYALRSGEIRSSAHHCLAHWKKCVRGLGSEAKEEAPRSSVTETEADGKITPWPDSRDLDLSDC

For the compound `COc1ccc(C(=O)c2cn(CC3CCOC3)c3ccc(O)cc23)cc1` (stereo not given), on Cannabinoid receptor 2 [1], the inhibition (in general, the percentage by which the read-out fell short of the control) is > 50%. Further, the results for the Ki at Cannabinoid receptor 2 [2] (read-out: Ki) and at Cannabinoid receptor 1 [3] (hek293) were > 10 µM and “Not Active”, respectively.
In the case of `O=C(CCCCCNC(=O)COc1ccc(/C=C/C2=[N+]3C(=Cc4ccc(-c5cccs5)n4[B-]3(F)F)C=C2)cc1)NCCCCCCCCNC(=O)COc1ccc2c(c1)c(C(=O)c1cccc3ccccc13)cn2CCN1CCOCC1`, on Cannabinoid receptor 2 [2] (hek293), the Ki (as a rule, the equilibrium dissociation constant of an inhibitor or competing ligand from its target) was “Not Active”.
On to `COc1ccc(C(=O)c2cn(CCN3CCOCC3)c3cc(O)ccc23)cc1`, for which the inhibition at Cannabinoid receptor 2 [1] was > 50%. Besides, the Ki on Cannabinoid receptor 2 [2] (read-out: Ki) was > 10 µM; at Cannabinoid receptor 1 [3] (hek293), “Not Active”.
For the compound `COc1ccc(C(=O)c2cn(CC3CCOCC3)c3ccc(OCC(=O)N[C@@H](C)C(=O)N[C@@H](C)C(=O)NCCN)cc23)cc1`, the inhibition at Cannabinoid receptor 1 [4] is > 50%. Further, on Cannabinoid receptor 2 [2] (hek293), the Ki entry is “Not Active”.
Consider `COc1ccc(C(=O)c2cn(CCN3CCOCC3)c3ccc(OCC(=O)NCCCCCCCCN)cc23)cc1`, for which the inhibition at Cannabinoid receptor 1 [4] and at Cannabinoid receptor 2 [1] was > 50% in each case. In addition, the Ki at Cannabinoid receptor 2 [2] (read-out: Ki) is > 10 µM.
Consider `COc1ccc(C(=O)c2cn(CC3CCOCC3)c3ccc(OCCOCCOCCOCCNC(C)=O)cc23)cc1`, for which the inhibition at Cannabinoid receptor 2 [1] was > 50%. The Ki on Cannabinoid receptor 2 [2] (read-out: Ki) is > 10 µM; on Cannabinoid receptor 1 [3] (hek293), “Not Active”.
For the compound `COc1ccc(C(=O)c2cn(CCN3CCOCC3)c3ccc(OCCCCCCC(=O)NCCOCCOCCNC(=O)CCCCCNC(=O)COc4ccc(/C=C/C5=[N+]6C(=Cc7ccc(-c8cccs8)n7[B-]6(F)F)C=C5)cc4)cc23)cc1`, the Ki on Cannabinoid receptor 2 [2] (read-out: Ki) and at Cannabinoid receptor 1 [3] (read-out: Ki) was > 10 µM each time.
On to `O=C(O)COc1ccc2c(c1)c(C(=O)c1cccc3ccccc13)cn2CCN1CCOCC1`, for which the inhibition at Cannabinoid receptor 1 [4] and on Cannabinoid receptor 2 [1] was > 50% throughout. For the same compound, the Ki at Cannabinoid receptor 2 [2] (read-out: Ki) and on Cannabinoid receptor 1 [3] (read-out: Ki) was > 10 µM each time.
In the case of `COc1ccc(C(=O)c2cn(CCN3CCOCC3)c3ccc(OCC(=O)NC(C)(C)C(=O)NC(C)(C)C(=O)NCCNC(=O)CCCCCNC(=O)COc4ccc(/C=C/C5=[N+]6C(=Cc7ccc(-c8cccs8)n7[B-]6(F)F)C=C5)cc4)cc23)cc1`, the Ki on Cannabinoid receptor 2 [2] (read-out: Ki) was > 10 µM.
As for `CC(C)(NC(=O)COc1ccc2c(c1)c(C(=O)c1cccc3ccccc13)cn2CCN1CCOCC1)C(=O)NC(C)(C)C(=O)NCCNC(=O)CCCCCNC(=O)COc1ccc(/C=C/C2=[N+]3C(=Cc4ccc(-c5cccs5)n4[B-]3(F)F)C=C2)cc1`, the Ki at Cannabinoid receptor 2 [2] (read-out: Ki) was > 10 µM.
With `NCCCCCCCCNC(=O)COc1ccc2c(c1)c(C(=O)c1cccc3ccccc13)cn2CCN1CCOCC1`, the inhibition at Cannabinoid receptor 1 [4] and at Cannabinoid receptor 2 [1] was > 50% in each case. For the same compound, the Ki at Cannabinoid receptor 2 [2] (read-out: Ki) was > 10 µM.
Consider `CCCCCCC(C)(C)c1ccc([C@@H]2C[C@H](O)CC[C@H]2CCCO)c(O)c1` [CP-55940], for which, on Cannabinoid receptor 2 [5], the Emax (usually the greatest response seen or fitted, relative to the assay's reference) worked out at 41%. Besides, the outcome at Cannabinoid receptor 2 [6] and at Cannabinoid receptor 1 [8] was Active. In addition, the Activity amounted to 99.2% with HEK293 [7] and 98% in the data set with HEK293 [9].
Turning to `COc1ccc(C(=O)c2cn(CCN3CCOCC3)c3ccc(OCC(=O)N[C@@H](C)C(=O)N[C@@H](C)C(=O)NCCN)cc23)cc1`, the inhibition on Cannabinoid receptor 1 [4] is > 50%. Also, the Ki result on Cannabinoid receptor 2 [2] (hek293) is on record as “Not Active”.
On to `COc1ccc(C(=O)c2cn(CCN3CCOCC3)c3ccc(OCC(=O)NCCOCCOCCNC(=O)CCCCCNC(=O)COc4ccc(/C=C/C5=[N+]6C(=Cc7ccc(-c8cccs8)n7[B-]6(F)F)C=C5)cc4)cc23)cc1`, for which, at Cannabinoid receptor 2 [2] (read-out: Ki), the Ki was > 10 µM.
For `C[C@H](NC(=O)COc1ccc2c(c1)c(C(=O)c1cccc3ccccc13)cn2CCN1CCOCC1)C(=O)N[C@@H](C)C(=O)NCCN`, the inhibition at Cannabinoid receptor 1 [4] is > 50%. In addition, on Cannabinoid receptor 2 [2] (hek293), the Ki entry is “Not Active”.
For `NCCOCCOCCNC(=O)COc1ccc2c(c1)c(C(=O)c1cccc3ccccc13)cn2CCN1CCOCC1`, the inhibition on Cannabinoid receptor 1 [4] and at Cannabinoid receptor 2 [1] was > 50% throughout. Further, the Ki at Cannabinoid receptor 2 [2] (read-out: Ki) was > 10 µM.
With `COc1ccc(C(=O)c2cn(CCN3CCOCC3)c3ccc(OCC(=O)O)cc23)cc1`, the inhibition at Cannabinoid receptor 1 [4] and at Cannabinoid receptor 2 [1] was > 50% each time. Further, the Ki at Cannabinoid receptor 2 [2] (read-out: Ki) and at Cannabinoid receptor 1 [3] (read-out: Ki) was > 10 µM each time.
In the case of `COc1ccc(C(=O)c2cn(CCN3CCOCC3)c3ccc(OCC(=O)NCCCCCCCCNC(=O)CCCCCNC(=O)COc4ccc(/C=C/C5=[N+]6C(=Cc7ccc(-c8cccs8)n7[B-]6(F)F)C=C5)cc4)cc23)cc1`, the Ki entry at Cannabinoid receptor 2 [2] (hek293) is reported as “Not Active”.
Turning to `COc1ccc(C(=O)c2cn(CC3CCOCC3)c3c(OCCCCC(=O)NCCOCCOCCNC(C)=O)cccc23)cc1`, the inhibition on Cannabinoid receptor 1 [4] and at Cannabinoid receptor 2 [1] was > 50% throughout. In addition, the Ki on Cannabinoid receptor 2 [2] (read-out: Ki) and on Cannabinoid receptor 1 [3] (read-out: Ki) was > 10 µM throughout.
`COc1ccc(C(=O)c2cn(CCN3CCOCC3)c3ccc(OCC(=O)NCCOCCOCCN)cc23)cc1`: the inhibition at Cannabinoid receptor 1 [4] and at Cannabinoid receptor 2 [1] was > 50% each time. In addition, the Ki on Cannabinoid receptor 2 [2] (read-out: Ki) was > 10 µM.
Turning to `COc1ccc(C(=O)c2cn(CC3CCOCC3)c3ccc(OCC(=O)NC(C)(C)C(=O)NC(C)(C)C(=O)NCCNC(=O)CCCCCNC(=O)COc4ccc(/C=C/C5=[N+]6C(=Cc7ccc(-c8cccs8)n7[B-]6(F)F)C=C5)cc4)cc23)cc1`, at Cannabinoid receptor 2 [2] (read-out: Ki), the Ki was > 10 µM.
Regarding `Cc1c(C(=O)c2cccc3ccccc23)c2cccc3c2n1[C@H](CN1CCOCC1)CO3` [WIN-552122], the Activity with HEK293 [7] was 96.1%; in the data set with HEK293 [9], 102.6%.
As for `COc1ccc(C(=O)c2cn(CCN3CCOCC3)c3ccc(OCCCCC(=O)NCCOCCOCCNC(=O)CCCCCNC(=O)COc4ccc(/C=C/C5=[N+]6C(=Cc7ccc(-c8cccs8)n7[B-]6(F)F)C=C5)cc4)cc23)cc1`, the Ki on Cannabinoid receptor 2 [2] (read-out: Ki) and on Cannabinoid receptor 1 [3] (read-out: Ki) was > 10 µM each time.
On to `COc1ccc(C(=O)c2cn(CCN3CCOCC3)c3ccc(OCC(=O)NCCOCCOCCNC(C)=O)cc23)cc1`, for which the inhibition on Cannabinoid receptor 1 [4] and at Cannabinoid receptor 2 [1] was > 50% throughout. Also, the Ki at Cannabinoid receptor 2 [2] (read-out: Ki) is > 10 µM.
For `O=C(CCCCCNC(=O)COc1ccc(/C=C/C2=[N+]3C(=Cc4ccc(-c5cccs5)n4[B-]3(F)F)C=C2)cc1)NCCOCCOCCNC(=O)COc1ccc2c(c1)c(C(=O)c1cccc3ccccc13)cn2CCN1CCOCC1`, at Cannabinoid receptor 2 [2] (read-out: Ki), the Ki was > 10 µM.
